Laboratory results taken from ChEMBL document CHEMBL4340525, “Tumor-Targeted Delivery of 6-Diazo-5-oxo-l-norleucine (DON) Using Substituted Acetylated Lysine Prodrugs” (J Med Chem, 2019).

Tests used:
[1] = Prodrug conversion in human P493B cells suspended in human plasma assessed as (S)-isopropyl 2-amino-6-diazo-5-oxohexanoate formation measured after 1 hr by HRMS analysis; assay type: ADME, cell-based
Outline: (§1)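 Metabolite identification: compound was incubated 1 h with 10 million P493B cells suspended in 1 mL human plasma. Cell pellets were collected and metabolites identified by HRMS.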

[2] = Stability in swine jejunum assessed as parent compound remaining at 20 uM measured after 1 hr by LC-MS/MS analysis; assay type: ADME, tissue-based, Sus scrofa; settings: pig
Outline: (§2)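 Washed swine jejunum was diluted 10-fold in 0.1 M potassium phosphate buffer and probe-sonicated. Prodrug was spiked at 20 µM final and incubated 1 h at 37 °C with orbital shaking. Triplicate quench in acetonitrile with losartan internal standard. Percent parent remaining by LC-MS/MS peak-area ratio.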

[3] = Stability in human plasma assessed as parent compound remaining at 20 uM measured after 1 hr by LC-MS/MS analysis
[4] = Stability in swine liver homogenates assessed as parent compound remaining at 20 uM measured after 1 hr by LC-MS/MS analysis; settings: Sus scrofa, pig, tissue homogenate
[5] = Drug level in human P493B cells suspended in human plasma assessed as tumor cell to plasma ratio by measuring 6-diazo-5-oxo-L-norleucine formation at 20 uM measured after 1 hr by LC-MS/MS analysis relative to 6-diazo-5-oxo-L-norleucine alone; assay type: ADME, cell-based
Outline: (§3)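 Cells were grown in RPMI 1640 with 10% FBS, washed in DPBS and resuspended in human plasma at 10 million cells/mL. After 5 min preincubation at 37 °C, compound was added at 20 µM final for 1 h. The mix was centrifuged at 10 000g and the washed pellet and plasma were quantified separately. DON was read by LC-MS/MS after dabsyl chloride derivatisation, intact prodrug directly. Standard curves were made in naive cells or plasma.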

[6] = Stability in mouse plasma assessed as parent compound remaining at 20 uM measured after 1 hr by LC-MS/MS analysis
[7] = Drug level in human P493B cells suspended in human plasma assessed as tumor cell to plasma ratio by measuring 6-diazo-5-oxo-L-norleucine formation at 20 uM measured after 1 hr by LC-MS/MS analysis; assay type: ADME, cell-based; outline: as §3
[8] = Prodrug conversion in human P493B cells suspended in human plasma assessed as 6-diazo-5-oxo-L-norleucine formation at 20 uM measured after 1 hr by LC-MS/MS analysis; assay type: ADME, cell-based; outline: as §3
[9] = Stability in human plasma suspended with human P493B cells at 20 uM measured after 1 hr by LC-MS/MS analysis; assay type: ADME, cell-free; outline: as §3
[10] = Stability in swine plasma assessed as parent compound remaining at 20 uM measured after 1 hr by LC-MS/MS analysis; settings: Sus scrofa, pig
[11] = Stability in swine jejunum at 20 uM measured after 1 hr by LC-MS/MS analysis; assay type: ADME, tissue-based, Sus scrofa; settings: pig; outline: as §2
Homo sapiens = species: Homo sapiens; experiment: (§4) Antiproliferative activity against human P493B cells measured after 72 hrs by CellTiter 96 aqueous one solution cell proliferation assay; assay type: functional, cell-based
Outline: (§5)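 P493B lymphoma cells seeded at 20 000 cells/well in growth medium. DMSO stocks added as a 1:10 serial dilution, final 0.2% DMSO. Cells grown 72 h with compound, then given CellTiter 96 AQueous reagent for 2 h and read by absorbance at 490 nm. EC50 obtained by nonlinear regression of log-transformed data.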

[12] = as §4; assay type: functional, cell-based; outline: as §5
[13] = Drug level in human P493B cells suspended in human plasma assessed as tumor cell to plasma ratio at 20 uM measured after 1 hr by LC-MS/MS analysis; assay type: ADME, cell-based
Outline: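 P493B cells grown in RPMI 1640 with 10% FBS, then suspended in human plasma at 10 million cells/mL. Suspension preincubated 5 min at 37 °C, dosed to a final 20 μM, held 1 h at 37 °C, then spun to separate cells from plasma. DON and intact prodrug in pellet and plasma measured by LC-MS/MS; for DON, after dabsyl chloride derivatization. Ratio = cell DON/plasma DON.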

[14] = Prodrug conversion in human P493B cells suspended in human plasma assessed as 6-diazo-5-oxo-L-norleucine formation measured after 1 hr by HRMS analysis; assay type: ADME, cell-based; outline: as §1

CC(C)OC(=O)[C@H](CCC(=O)C=[N+]=[N-])NC(=O)[C@H](CCCCN)NC(=O)C12CC3CC(CC(C3)C1)C2
Drug metabolism [1]: Metabolite_Detected

CC(=O)NCCCC[C@H](NC(=O)[C@H](Cc1c[nH]c2ccccc12)NC(C)=O)C(=O)N[C@@H](CCC(=O)C=[N+]=[N-])C(=O)OC(C)C
Stability [2]: > 50% | Stability [3]: 102% | Stability [4]: 67% | fold change (FC) [5]: 30 | Stability [6]: 0% | Ratio [7]: 11 | Drug metabolism [8]: Metabolite_Detected | Stability [9]: Stable | Stability [10]: 75%

CCCCCCCCCCCCCCCC(=O)N[C@@H](CCCCNC(C)=O)C(=O)N[C@@H](CCC(=O)C=[N+]=[N-])C(=O)OC(C)C
Stability [3]: 84% | Stability [6]: 30% | Stability [11]: Unstable | Stability [10]: 88%

CC(=O)NCCCC[C@H](NC(=O)[C@@H]1Cc2ccccc2CN1C(C)=O)C(=O)N[C@@H](CCC(=O)C=[N+]=[N-])C(=O)OC(C)C
Stability [2]: > 50% | Stability [3]: 110% | Stability [4]: 72% | fold change (FC) [5]: 115 | Stability [6]: 0% | Ratio [7]: 46 | Drug metabolism [8]: 0.12 µM | Stability [9]: Stable | Stability [10]: 98%

CC(=O)NCCCC[C@H](NC(=O)OCC1c2ccccc2-c2ccccc21)C(=O)N[C@@H](CCC(=O)C=[N+]=[N-])C(=O)OC(C)C
Stability [3]: 93% | Stability [4]: 19% | Stability [6]: 2% | Stability [11]: Unstable | Stability [10]: 78%

CC(=O)NCCCC[C@H](NC(=O)[C@@H](N)Cc1c[nH]c2ccccc12)C(=O)N[C@@H](CCC(=O)C=[N+]=[N-])C(=O)OC(C)C
Stability [3]: 7% | Stability [4]: 0% | Stability [6]: 0% | Stability [11]: Unstable | Stability [10]: 19%

[N-]=[N+]=CC(=O)CC[C@H](N)C(=O)O [6-DIAZO-5-OXO-L-NORLEUCINE]
Activity (Homo sapiens): Dose-dependent effect | EC50 [12]: 10 µM | Ratio [13]: 0.4

CC(=O)NCCCC[C@H](NC(=O)[C@H](Cc1c[nH]c2ccccc12)NC(=O)C(C)(C)C)C(=O)N[C@@H](CCC(=O)C=[N+]=[N-])C(=O)OC(C)C
Stability [3]: 88% | Stability [6]: 0% | Stability [11]: Unstable | Stability [10]: 95%

CC(=O)NCCCC[C@H](NC(=O)OC12CC3CC(CC(C3)C1)C2)C(=O)N[C@@H](CCC(=O)C=[N+]=[N-])C(=O)OC(C)C
Stability [2]: > 50% | Stability [3]: 100% | Stability [6]: 4% | Stability [10]: 77%

CC(=O)NCCCC[C@H](NC(=O)Cc1c[nH]c2ccccc12)C(=O)N[C@@H](CCC(=O)C=[N+]=[N-])C(=O)OC(C)C
Stability [2]: > 50% | Stability [3]: 94% | Stability [4]: 40% | Stability [6]: 0% | Stability [10]: 98%

CC(=O)NCCCC[C@H](NC(=O)OC(C)(C)C)C(=O)N[C@@H](CCC(=O)C=[N+]=[N-])C(=O)OC(C)C
Stability [3]: 95% | fold change (FC) [5]: 32 | Stability [6]: 1% | Ratio [7]: 13 | Drug metabolism [8]: Metabolite_Detected | Stability [9]: Stable | Stability [10]: 85%

CC(C)OC(=O)[C@@H](N)CCC(=O)C=[N+]=[N-]
Drug metabolism [14]: Metabolite_Detected

CC(=O)NCCCC[C@H](NC(=O)[C@@H]1Cc2ccccc2CN1)C(=O)N[C@@H](CCC(=O)C=[N+]=[N-])C(=O)OC(C)C
Stability [3]: 95% | Stability [4]: 0% | Stability [6]: 0% | Stability [11]: Unstable | Stability [10]: 62%

CCCCCCCC(=O)N[C@@H](CCCCNC(C)=O)C(=O)N[C@@H](CCC(=O)C=[N+]=[N-])C(=O)OC(C)C
Stability [2]: > 50% | Stability [3]: 95% | Stability [6]: 0% | Stability [10]: 91%
